According to ChEMBL document CHEMBL1914423, “New imidazo[2,1-b]thiazole derivatives: synthesis, in vitro anticancer evaluation, and in silico studies” (Eur J Med Chem, 2011):

Key:
SK-MEL-5 = experiment: Anticancer activity against human SK-MEL-5 cells assessed as cell growth at 10^-5 M after 48 hrs by SRB assay; type: functional; settings: SK-MEL-5, 48 h, read-out: Activity
PC-3 = experiment: Anticancer activity against human PC3 cells assessed as cell growth at 10^-5 M after 48 hrs by SRB assay; type: functional; settings: PC-3, 48 h, read-out: Activity
MDA-MB-435 = experiment: Anticancer activity against human MDA-MB-435 cells assessed as cell growth at 10^-5 M after 48 hrs by SRB assay; type: functional; settings: MDA-MB-435, 48 h, read-out: Activity
HOP-92 = experiment: Anticancer activity against human HOP92 cells assessed as cell growth at 10^-5 M after 48 hrs by SRB assay; type: functional; settings: HOP-92, 48 h, read-out: Activity
How it was run: (§1)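 NCI-60 single-dose screen at one concentration. Cells grown in RPMI 1640 with 5% FBS and 2 mM L-glutamine, plated at 5000–40,000 cells/well, and pre-incubated 24 h at 37 °C in 5% CO2 before DMSO-dissolved drug was added. Cells fixed with TCA, SRB-stained, absorbance read at 515 nm. Percent growth calculated against time-zero and untreated control plates.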

OVCAR-8 = experiment: Anticancer activity against human OVCAR8 cells assessed as cell growth at 10^-5 M after 48 hrs by SRB assay; type: functional; settings: OVCAR-8, 48 h, read-out: Activity
RPMI-8226 = experiment: Anticancer activity against human RPMI8226 cells assessed as cell growth at 10^-5 M after 48 hrs by SRB assay; type: functional; settings: RPMI-8226, 48 h, read-out: Activity
KM12 = experiment: Anticancer activity against human KM12 cells assessed as cell growth at 10^-5 M after 48 hrs by SRB assay; type: functional; settings: KM12, 48 h, read-out: Activity; how it was run: as §1
SF-295 = experiment: Anticancer activity against human SF295 cells assessed as cell growth at 10^-5 M after 48 hrs by SRB assay; type: functional; settings: SF-295, 48 h, read-out: Activity
SNB-19 = experiment: Anticancer activity against human SNB19 cells assessed as cell growth at 10^-5 M after 48 hrs by SRB assay; type: functional; settings: SNB-19, 48 h, read-out: Activity
SK-OV-3 = experiment: Anticancer activity against human SKOV3 cells assessed as cell growth at 10^-5 M after 48 hrs by SRB assay; type: functional; settings: SK-OV-3, 48 h, read-out: Activity
UO-31 = experiment: Anticancer activity against human UO31 cells assessed as cell growth at 10^-5 M after 48 hrs by SRB assay; type: functional; settings: UO-31, 48 h, read-out: Activity
How it was run: (§2)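 NCI-60 single-dose screen: cells in RPMI 1640 with 5% FBS and 2 mM L-glutamine, plated at 5000–40,000 cells/well by doubling time, and preincubated 24 h at 37 °C. Compound given at one concentration from DMSO stock. Cells TCA-fixed and SRB-stained, absorbance at 515 nm. Percent growth relative to time-zero and untreated controls; inhibition % = 100 − growth %.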

SR = experiment: Anticancer activity against human SR cells assessed as cell growth at 10^-5 M after 48 hrs by SRB assay; type: functional; settings: read-out: Activity; how it was run: as §2
SW-620 = experiment: Anticancer activity against human SW620 cells assessed as cell growth at 10^-5 M after 48 hrs by SRB assay; type: functional; settings: SW-620, 48 h, read-out: Activity; how it was run: as §2
HCT-15 = experiment: Anticancer activity against human HCT15 cells assessed as cell growth at 10^-5 M after 48 hrs by SRB assay; type: functional; settings: HCT-15, 48 h, read-out: Activity; how it was run: as §1
T47D = experiment: Anticancer activity against human T47D cells assessed as cell growth at 10^-5 M after 48 hrs by SRB assay; type: functional; settings: read-out: Activity; how it was run: as §2
SF-268 = experiment: Anticancer activity against human SF268 cells assessed as cell growth at 10^-5 M after 48 hrs by SRB assay; type: functional; settings: SF-268, 48 h, read-out: Activity
CCRF-CEM = experiment: Anticancer activity against human CCRF-CEM cells assessed as cell growth at 10^-5 M after 48 hrs by SRB assay; type: functional; settings: read-out: Activity; how it was run: as §1
UACC-257 = experiment: Anticancer activity against human UACC257 cells assessed as cell growth at 10^-5 M after 48 hrs by SRB assay; type: functional; settings: UACC-257, 48 h, read-out: Activity; how it was run: as §2
CAKI-1 = experiment: Anticancer activity against human Caki1 cells assessed as cell growth at 10^-5 M after 48 hrs by SRB assay; type: functional; settings: CAKI-1, 48 h, read-out: Activity; how it was run: as §1
[1] = Antiproliferative activity against human A375P cells after 48 hrs by MTT assay; type: functional, cell-based
How it was run: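 A375P cells in DMEM with 10% FBS at 37 °C, 5% CO2. Seeded at 5×10³ cells/well, held 24 h, then treated with 12-point 3-fold serial dilutions for 48 h. Viability by MTT reduction. IC50 values are means of triplicate experiments.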

SK-MEL-2 = experiment: Anticancer activity against human SK-MEL-2 cells assessed as cell growth at 10^-5 M after 48 hrs by SRB assay; type: functional; settings: SK-MEL-2, 48 h, read-out: Activity
MCF7 = experiment: Anticancer activity against human MCF7 cells assessed as cell growth at 10^-5 M after 48 hrs by SRB assay; type: functional; settings: MCF7, 48 h, read-out: Activity; how it was run: as §1
K562 = experiment: Anticancer activity against human K562 cells assessed as cell growth at 10^-5 M after 48 hrs by SRB assay; type: functional; settings: K562, 48 h, read-out: Activity; how it was run: as §1
NCI-H226 = experiment: Anticancer activity against human NCI-H226 cells assessed as cell growth at 10^-5 M after 48 hrs by SRB assay; type: functional; settings: NCI-H226, 48 h, read-out: Activity
OVCAR-5 = experiment: Anticancer activity against human OVCAR5 cells assessed as cell growth at 10^-5 M after 48 hrs by SRB assay; type: functional; settings: OVCAR-5, 48 h, read-out: Activity
Malme-3M = experiment: Anticancer activity against human MALME-3M cells assessed as cell growth at 10^-5 M after 48 hrs by SRB assay; type: functional; settings: read-out: Activity; how it was run: as §1
NCI-H322M = experiment: Anticancer activity against human NCI-H322M cells assessed as cell growth at 10^-5 M after 48 hrs by SRB assay; type: functional; settings: read-out: Activity
IGROV-1 = experiment: Anticancer activity against human IGROV1 cells assessed as cell growth at 10^-5 M after 48 hrs by SRB assay; type: functional; settings: IGROV-1, 48 h, read-out: Activity; how it was run: as §1
A498 = experiment: Anticancer activity against human A498 cells assessed as cell growth at 10^-5 M after 48 hrs by SRB assay; type: functional; settings: A498, 48 h, read-out: Activity; how it was run: as §1
HT-29 = experiment: Anticancer activity against human HT-29 cells assessed as cell growth at 10^-5 M after 48 hrs by SRB assay; type: functional; settings: HT-29, 48 h, read-out: Activity; how it was run: as §1
NCI/ADR-RES = experiment: Anticancer activity against human NCI/ADR-RES cells assessed as cell growth at 10^-5 M after 48 hrs by SRB assay; type: functional; settings: read-out: Activity
786-0 = experiment: Anticancer activity against human 786-0 cells assessed as cell growth at 10^-5 M after 48 hrs by SRB assay; type: functional; settings: 786-0, 48 h, read-out: Activity; how it was run: as §1

Compound	growth at 10 µM (SK-MEL-5) [%]	growth at 10 µM (PC-3) [%]	growth at 10 µM (MDA-MB-435) [%]	growth at 10 µM (HOP-92) [%]	growth at 10 µM (OVCAR-8) [%]	growth at 10 µM (RPMI-8226) [%]	growth at 10 µM (KM12) [%]	growth at 10 µM (SF-295) [%]	growth at 10 µM (SNB-19) [%]	growth at 10 µM (SK-OV-3) [%]	growth at 10 µM (UO-31) [%]	growth at 10 µM (SR) [%]	growth at 10 µM (SW-620) [%]	growth at 10 µM (HCT-15) [%]	growth at 10 µM (T47D) [%]	growth at 10 µM (SF-268) [%]	growth at 10 µM (CCRF-CEM) [%]	growth at 10 µM (UACC-257) [%]	growth at 10 µM (CAKI-1) [%]	IC50 [1] [µM]	further results
O=C(NCCNc1nccc(-c2c(-c3cccc(O)c3)nc3sccn23)n1)c1cc(C(F)(F)F)cc(C(F)(F)F)c1	81.6	82.8	59.2	77.1	102	91	103	97.1	123	96.3	94.6	98.2	117	96.6	88.5	105	84.7	66.5	96.8	> 10	growth at 10 µM (SK-MEL-2): 101%; growth at 10 µM (MCF7): 96.3%; growth at 10 µM (K562): 96.2%; growth at 10 µM (NCI-H226): 116%; growth at 10 µM (OVCAR-5): 104%; growth at 10 µM (Malme-3M): 27%; growth at 10 µM (NCI-H322M): 122%; growth at 10 µM (IGROV-1): 93%; growth at 10 µM (A498): 112%; growth at 10 µM (HT-29): 63.1%; growth at 10 µM (NCI/ADR-RES): 108%; growth at 10 µM (786-0): 101%
O=C(NCCNc1nccc(-c2c(-c3cccc(O)c3)nc3sccn23)n1)c1ccc(N2CCOCC2)c(C(F)(F)F)c1	40	56.6	20.9	38.9	72.8	58.8	77.5	67.5	109	66.4	61.3	76.1	111	80	60.1	79.1	56.9	15.8	66.9	> 10	growth at 10 µM (SK-MEL-2): 66.7%; growth at 10 µM (MCF7): 58.7%; growth at 10 µM (K562): 63%; growth at 10 µM (NCI-H226): 69.5%; growth at 10 µM (OVCAR-5): 91.2%; growth at 10 µM (Malme-3M): -4.27%; growth at 10 µM (NCI-H322M): 102%; growth at 10 µM (IGROV-1): 54.3%; growth at 10 µM (A498): 47.8%; growth at 10 µM (HT-29): 68.6%; growth at 10 µM (NCI/ADR-RES): 95.4%; growth at 10 µM (786-0): 60.1%
